PP1 counter – PP1-alpha phosphatase inhibitors, primary screen, counter-screen for PP5 inhibitor project, biochemical, fluorescence, OMFP substrate, single point; actives 0.9% (n = 320,000); inhibition, % at 6.7 µM; purified PP1alpha; Serine/threonine-protein phosphatase PP1-alpha catalytic subunit (Homo sapiens), P62136; AID 2235, 2010;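 active = inhibition above the mean inhibition of all tested compounds plus 3 SD, computed separately for each screening campaign, cut at about 15% in these data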
TDP2 absorb – human TDP2 enzyme inhibitors, primary screen, biochemical, epi absorbance, recombinant enzyme. T5PNP hydrolysis, p-nitrophenol absorbance 415 nm. actives 0.34% (n = 370,000). inhibition, % at 12.8 µM;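 active = inhibition above the mean of all tested compounds plus 3 SD, set per campaign, cut at about 25% in these data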;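 note: 0% = DMSO with enzyme and 100% = buffer with substrate but no TDP2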
Target sequence (O95551 whole entry, looked up): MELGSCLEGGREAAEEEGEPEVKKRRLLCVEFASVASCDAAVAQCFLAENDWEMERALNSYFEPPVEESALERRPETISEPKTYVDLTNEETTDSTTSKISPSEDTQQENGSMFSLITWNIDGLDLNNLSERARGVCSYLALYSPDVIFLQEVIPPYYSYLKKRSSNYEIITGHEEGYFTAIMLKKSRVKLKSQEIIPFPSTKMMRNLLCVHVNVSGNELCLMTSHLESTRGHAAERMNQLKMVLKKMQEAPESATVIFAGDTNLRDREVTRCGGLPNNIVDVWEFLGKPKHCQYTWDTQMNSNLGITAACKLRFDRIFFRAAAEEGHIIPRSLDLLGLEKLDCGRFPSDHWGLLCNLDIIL
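Material: recombinant human TDP2; quantity: TDP2 enzyme at 120 nM final; medium: Tris-HCl pH 7.5 with MgCl2; compound: single concentration, 12.8 µM nominal, with 1% DMSO; incubation: 2 h enzyme incubation at 37 °C; signal: epi absorbance; measure: percent inhibition; benchmarks: high control without enzyme, low control DMSO plus TDP2; repeats: singlicate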
Apaf-1 inh – inhibitors of human Apaf-1 apoptosome, primary screen, biochemical, DEVD-Rh110 fluorescence, uHTS | reconstituted apoptosome caspase-3 activity | inhibition, % at 20 µM | actives 0.71% (n = 330,000) | Apoptotic protease-activating factor 1 (Homo sapiens), O14727; active = inhibition of at least 40% at 20 µM;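 note: plate controls were DMSO wells for no effect and DEVD-CHO caspase inhibitor wells for full effect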
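System – cell-free apoptosome with Apaf-1, procaspase-3 and caspase-9 · Buffer or medium – pH 7.5 Hepes buffer with CHAPS, BSA, DTT · Also added – cytochrome c with DEVD-Rh110 · Times – 30 min compound preincubation, 50 min activation, room temperature · Technique – Rh110 fluorescence intensity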
GSTO1 inh – inhibitors of recombinant GSTO1, primary screen, counter-screen for RBBP9 inhibitor project, biochemical, fluorescence polarization; Glutathione S-transferase omega-1 (Homo sapiens), P78417; activity-based probe fluorescence polarization; inhibition, % at 5.96 µM; actives 1.1% (n = 300,000); AID 1974, 2009;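 active = inhibition above the campaign mean inhibition plus 3 SD, cut at about 35% in these data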;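 note: 0% = GSTO1-1 with DMSO and 100% = wells lacking GSTO1-1 enzyme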
Target sequence (P78417 whole entry, looked up): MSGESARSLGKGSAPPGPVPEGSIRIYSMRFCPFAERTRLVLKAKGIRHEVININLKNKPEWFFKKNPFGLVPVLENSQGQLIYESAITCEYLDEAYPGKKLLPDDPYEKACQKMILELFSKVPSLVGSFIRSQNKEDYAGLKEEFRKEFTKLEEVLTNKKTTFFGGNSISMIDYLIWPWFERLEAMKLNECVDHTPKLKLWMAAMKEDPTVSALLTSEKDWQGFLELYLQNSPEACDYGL
PP5 primary – PP5 phosphatase inhibitors, primary screen, biochemical, fluorescence. Serine/threonine-protein phosphatase 5 (Homo sapiens), P53041. purified PP5c, OMFP substrate fluorescence. inhibition, % at 6.7 µM. actives 0.18% (n = 320,000);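 active = inhibition above the campaign's mean inhibition across all tested compounds plus 3 SD, cut at about 9.5% in these data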;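 note: 0% = DMSO only and 100% = 100 µM cantharidin control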
PP1 inh confirm – PP1 phosphatase inhibitors, confirmation, biochemical, fluorescence, OMFP substrate, triplicate. shares compounds with PP1 counter. purified PP1alpha. inhibition, % at 6.7 µM. actives 52% (n = 1,900). AID 2358, 2010;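 active = mean PP1 inhibition above a set limit taken from the earlier primary screen, cut at about 15% in these data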
PP5 inh counter – PP5 phosphatase inhibition by PP1 hits, confirmation, counter-screen for PP1 inhibitor project, biochemical, fluorescence, triplicate; actives 4% (n = 1,900); inhibition, % at 6.7 µM; AID 2360, 2010; purified PP5c, OMFP fluorescence; shares compounds with PP1 counter;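 active = mean PP5 inhibition over triplicate wells above about 9.5% taken from the earlier PP1 screen, limit read from the data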
Active calls of the source: *; . = no result given. Rows were chosen to be rich in hits. Some 2.1% of all compounds tested hit in one or more screens of this group.

SMILES	PP1 counter	TDP2 absorb	Apaf-1 inh	GSTO1 inh	PP5 primary	PP1 inh confirm	PP5 inh counter
CCn1cc(C(=O)NCc2ccco2)c(=O)c2cc(F)c(N3CCN(C(=O)c4ccco4)CC3)cc21	18*	2	20	-12	2	8	-5
Clc1ccc2nc(-c3ccccn3)c(Nc3ccc4c(c3)OCO4)n2c1	46*	-7	.	6	3	40*	-1
CCCCCCC(=O)N(O)C1CC(=O)N(c2ccc(Br)cc2)C1=O (centres undefined)	2	18	-6	-6	3	.	.
O=C(COc1ccccc1)N1CCN(S(=O)(=O)c2ccc(Br)cc2)CC1	22*	-13	12	11	0	-1	0
COC(=O)[C@]12C[C@H](CC(=O)NCCCCc3ccccc3)C(=O)N(Cc3ccco3)C1=C[C@H](C(C)C)O[C@@H]2C1CC1	.	-9	.	.	.	.	.
Cc1c(CCOC(=O)CC23CC4CC(CC(C)(C4)C2)C3)sc[n+]1CC(=O)c1ccccc1	13	-16	25	-8	3	.	.
O=C(NCCc1c[nH]c2ccccc12)OCc1cn(Cc2cc(F)ccc2F)nn1	.	10	.	.	.	.	.
Cc1ccc(NC(=O)c2cc(-c3ccco3)nc3ccccc23)cc1S(=O)(=O)N1CCOCC1	23*	2	19	10	1	24*	3
O=C(NCc1ccncc1)C(=O)N/N=C/c1ccc(OCc2ccccc2)cc1	38*	-2	13	-7	0	32*	5
CCc1ccc(N=Nc2ccc(O)c3[nH]cnc23)cc1	21*	-12	3	.	0	10	-1
COc1cccc(C(=O)Nc2cccc(C(=O)NC3=NN(c4c(Cl)cc(Cl)cc4Cl)C(=O)C3)c2)c1	29*	-3	31	4	0	2	-4
Cc1cc(N=O)c(C)cc1O	.	-4	.	.	.	.	.
COC(=O)c1cc(-c2cccc(C(F)(F)F)c2)c(=O)n2c1CCC2	.	-7	.	.	.	.	.
CCOc1ccc(N2CSC3=C(C#N)C(c4ccco4)CC(=O)N3C2)cc1 (centres undefined)	31*	34*	37	31	4	13	13*
CCCCN1C(=O)C(CC(=O)NCc2cccc3ccccc23)CC(C(=O)N(C(C)C)C(C)C)=C1C (centres undefined)	.	-7	.	.	.	.	.
O=c1/c(=C\c2cc([N+](=O)[O-])cc([N+](=O)[O-])c2O)sc2nc3ccccc3n12	18*	.	9	-20	0	26*	3
S=C(Nc1ccccc1Br)OCCN1CCCC12CCC(c1ccccc1)CC2 (centres undefined)	.	7	.	.	.	.	.
COc1nc(OC)nc(N2CCC(C(=O)N(C)Cc3ccccc3F)CC2)n1	.	-6	.	.	.	.	.
Brc1ccc(CSc2ccc3nnc(-c4ccccn4)n3n2)cc1	26*	-6	2	4	-1	20*	-5
COc1ccc(/C=N/Nc2cc(C)nc(-n3nc(C)cc3C)n2)cc1	39*	0	22	-2	7	50*	0
CCCN(CC(=O)Nc1ccccc1OC)C(=O)Cn1[nH]c(=O)c2ccccc2c1=O	-1	-8	-8	.	0	.	.
Cc1cc(C(=O)N2CCN(c3ccccc3)CC2)no1	27*	.	-9	-9	-1	-1	-3
COc1cc(CN(C2CCCCC2)S(=O)(=O)c2ccc(S(=O)(=O)N(C)C3CCCCC3)cc2)cc(OC)c1OC	19*	2	17	1	2	-2	-3
O=C(CN1C(=O)/C(=C/c2ccccc2)SC1=S)Nc1ncc(Cc2ccccc2)s1	22*	-5	-11	-16	3	20*	-2
Cc1ccc(CSCC2Nc3ccc(C(=O)N4CCN(c5cccc(C)c5)C(C)C4)cc3NC2=O)cc1 (centres undefined)	19*	.	24	-27	1	29*	-6
SMILES	PP1 counter	TDP2 absorb	Apaf-1 inh	GSTO1 inh	PP5 primary	PP1 inh confirm	PP5 inh counter
CCC(c1nnnn1-c1ccc2c(c1)OCCO2)N1CCN(Cc2c(F)cccc2Cl)CC1 (centres undefined)	.	7	.	.	.	.	.
C#CCOCCOCCOCCNc1nc(N2CCN(C(=O)CCCCCCCCCCNC(=O)[C@H](CCCCN)n3cc(C[C@@H](C)CC)nn3)CC2)nc(N2CCN(C(=O)CCCCCCCCCCNC(=O)[C@@H]([C@H](C)O)n3cc(C)nn3)CC2)n1	61*	.	58*	-12	5	47*	4
CC(=O)N[C@@H]1C[C@@H]2O[C@@H](CO)CC[C@@H]2O[C@@H]1CCc1ccc(C#CC2(O)CCCC2)cc1	.	0	.	.	.	.	.
CCOc1ccc(-n2c(SCC(=O)Nc3cc4oc5ccccc5c4cc3OC)nnc2-c2cccc(Cl)c2)cc1	.	-4	.	.	.	.	.
Cc1ccc(CN2C(=O)C3CCCN3c3ccc(C#N)cc32)cc1 (centres undefined)	18*	.	1	-13	4	13	-2
NNC(=O)Cn1c(SCc2ccccc2)nc2ccccc21	18*	10	-5	-9	0	-1	0
COc1ccccc1-n1c(C)nc2cc(C(=O)NCC3CCCO3)ccc21 (centres undefined)	-3	7	-5	3	1	.	.
Cc1cc(N2CCN(C(=O)OC(C)(C)C)C[C@H]2C)ccc1N1C[C@@H](C)O[C@@H](C)C1	.	3	.	.	.	.	.
